# Reference: ChEMBL document CHEMBL3400140, “Design, synthesis, and structure-activity relationships of 1-ethylpyrazole-3-carboxamide compounds as novel hypoxia-inducible factor (HIF)-1 inhibitors” (Bioorg Med Chem, 2015)
# Activity calls are given as the source filed them. The rule behind the calls is not given here.
# Key:
# [1] = molecular target: T1, Hypoxia inducible factors; HIF-1-alpha, HIF-2-alpha (Homo sapiens, UniProt Q16665+Q99814); assay: Inhibition of HIF1 in human HT1080 cells transfected with 5xHRE/pGL3/VEGF/E1b reporter plasmid pre-incubated for 1 hr followed by incubation under hypoxia conditions for 24 hrs by HRE-driven luciferase reporter gene assay; format: cell-based; settings: for IC50: ht-1080
# [2] = Inhibition of cell proliferation of human HT1080 cells after 72 hrs by WST-8 dye based cell counting assay; format: functional; settings: HT-1080, 72 h
# Summary of the method: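 HT1080 cells seeded at 1.0 × 10³/well and kept under hypoxia (1% O₂); growth read 72 h after compound addition with WST-8 reagent, absorbance at 450 nm.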
# [3] = molecular target: T1, Hypoxia inducible factors; HIF-1-alpha, HIF-2-alpha; assay: Inhibition of HIF1-mediated carbonic anhydrase 9 gene expression in human HT1080 cells at 100 uM after 16 hrs by real time PCR method; format: cell-based; settings: HT-1080
# Summary of the method: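 HT1080 cells exposed to compounds at 100 µM for 16 h; CAIX mRNA measured by quantitative PCR normalized to 18S rRNA, expressed relative to the normoxic value.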
# HT-1080 [4] = assay: Inhibition of cell migration of scratched human HT1080 cells monolayers at 100 uM after 48 hrs by phase contrast microscopy based wound-healing assay; format: functional
# [5] = molecular target: T1, Hypoxia inducible factors; HIF-1-alpha, HIF-2-alpha; assay: Inhibition of HIF1-mediated carbonic anhydrase 9 gene expression in human HT1080 cells at 1 to 100 uM after 4 hrs by real time PCR method; format: cell-based; settings: HT-1080
# Summary of the method: (§1)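 HT1080 cells treated 4 h with compound; mRNA of CAIX, HIF-1a and HIF-1b quantified by real-time PCR, normalized to 18S rRNA and expressed relative to DMSO-treated cells.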
# HT-1080 [6] = assay: Effect on HIF-1alpha gene expression in human HT1080 cells up to 100 uM after 4 hrs by real time PCR method; format: functional, cell-based; summary of the method: as §1
# HT-1080 [7] = assay: Effect on HIF-1beta gene expression in human HT1080 cells up to 100 uM after 4 hrs by real time PCR method; format: functional, cell-based; summary of the method: as §1
SMILES,IC50 [1] [µM],inhibition [3],inhibition ([1]; HT-1080),inhibition [5],IC50 [2] [µM],inhibition (HT-1080 [4]),Activity (HT-1080 [6]),Activity (HT-1080 [7])
CCn1cc(NC(=O)c2ccc(Cn3nc(C)cc3C)o2)c(C(=O)NC)n1,19.4,,,,18.1,,,
CCn1cc(NC(=O)c2ccc(Cn3nc(C)cc3C)o2)c(C(=O)N(C)C)n1,> 100,,,,75,,,
CCn1cc(NC(=O)c2ccc(Cn3nc(C)c(Br)c3C)o2)c(C(N)=O)n1,8.1,Active,,,7,Active,,
CCn1cc(NC(=O)c2ccc(Cc3c(C)noc3C)o2)c(C(N)=O)n1,> 100,,,,> 100,,,
Cc1cc(C)n(Cc2ccc(C(=O)Nc3cnn4c3C(=O)NCC4)o2)n1,> 100,,,,> 100,,,
CCn1cc(NC(=O)c2ccc(Cn3nc(C)c(Cl)c3C)o2)c(C(N)=O)n1,8.7,Active,,,7.4,Active,,
CCn1cc(NC(=O)c2ccc(Cn3nc(C)cc3C)s2)c(C(N)=O)n1,> 100,,,,> 100,,,

# Now from value to compound, other results behind:
IC50 [1] [µM],inhibition [3],inhibition ([1]; HT-1080),inhibition [5],SMILES,IC50 [2] [µM],inhibition (HT-1080 [4]),Activity (HT-1080 [6]),Activity (HT-1080 [7])
71.6,,,,Cc1cc(C)n(Cc2ccc(C(=O)Nc3c[nH]nc3C(N)=O)o2)n1,66.6,,,
19.1,,Dose-dependent effect,Dose-dependent effect,CCn1cc(NC(=O)c2ccc(Cn3nc(C)cc3C)o2)c(C(N)=O)n1,15.1,Active,inactive,inactive
81.8,,,,CCn1cc(NC(=O)c2ccc(Cn3cccn3)o2)c(C(N)=O)n1,75.1,,,
> 100,inactive,,,CCn1ncc(NC(=O)c2ccc(Cn3nc(C)cc3C)o2)c1C(N)=O,> 100,,,
72,,,,CCn1cc(NC(=O)c2cccc(Cn3nc(C)cc3C)c2)c(C(N)=O)n1,50.2,,,
